Converted amounts (≈) assume the structure as drawn.

In data set [1] the target is CYP2C9 (Homo sapiens, UniProt P11712). Nature of the data set: Inhibition of CYP2C9 (unknown origin) at 10 uM. The format is ADME. Summed up: (§1)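 Each test compound was tested at a single concentration of 10 μM against CYP1A2, 2C8, 2C9, 2C19, 2D6 and 3A4. Results are reported as percent inhibition.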
For data set [2], the system named is Enterococcus faecalis. Briefly: Antibacterial activity against Enterococcus faecalis ATCC 29212 by microbroth dilution method. It counts as functional. In general terms: In broth dilution the organism is exposed to a series of concentrations in liquid medium.
Data set [3] is described as follows: Lipophilicity, log D of the compound at pH 7.4. It counts as physicochemical. As to conditions: buffer.
Data set [4] can be described thus: Solubility in pH 6.8 buffer. The format is physicochemical. In short, it runs like this:
(§2)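 Aqueous solubility was measured in buffers at pH 1.2 and pH 6.8 and reported in μg/mL.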

The target of data set [5] is CYP2C19 (Homo sapiens, UniProt P33261). Briefly: Inhibition of CYP2C19 (unknown origin) at 10 uM. The format is ADME. Summed up: as §1
The test system of data set [6] is Staphylococcus aureus. Briefly: Antibacterial activity against linezolid-resistant Staphylococcus aureus by microbroth dilution method. It counts as functional.
In data set [7] the target is CYP2D6 (Homo sapiens, UniProt P10635). Briefly: Inhibition of CYP2D6 (unknown origin) at 10 uM. It counts as ADME. Summed up:
as §1

The subject of data set [8] is Staphylococcus epidermidis. Nature of the data set: Antibacterial activity against Staphylococcus epidermidis ATCC 14990 by microbroth dilution method. It counts as functional.
Data set [9] has as its system Staphylococcus aureus. Briefly: Antibacterial activity against Staphylococcus aureus ATCC 6538P by microbroth dilution method. It counts as functional.
The test system of data set [10] is Staphylococcus aureus. Briefly: Antibacterial activity against Staphylococcus aureus ATCC 29213 by microbroth dilution method. It counts as functional.
Data set [11] can be described thus: Metabolic stability in mouse liver microsomes assessed as parent compound remaining level. It counts as ADME, microsome. Summed up: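 Compound was incubated with mouse liver microsomes to assess phase I metabolism. Read-out is percent of parent compound remaining.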
A general note: Microsomes from liver hold many membrane-bound enzymes, among them those of drug oxidation.

Data set [12] has as its target T1, CYP2C8 (Homo sapiens, UniProt P10632).
T1 sequence (P10632 whole entry): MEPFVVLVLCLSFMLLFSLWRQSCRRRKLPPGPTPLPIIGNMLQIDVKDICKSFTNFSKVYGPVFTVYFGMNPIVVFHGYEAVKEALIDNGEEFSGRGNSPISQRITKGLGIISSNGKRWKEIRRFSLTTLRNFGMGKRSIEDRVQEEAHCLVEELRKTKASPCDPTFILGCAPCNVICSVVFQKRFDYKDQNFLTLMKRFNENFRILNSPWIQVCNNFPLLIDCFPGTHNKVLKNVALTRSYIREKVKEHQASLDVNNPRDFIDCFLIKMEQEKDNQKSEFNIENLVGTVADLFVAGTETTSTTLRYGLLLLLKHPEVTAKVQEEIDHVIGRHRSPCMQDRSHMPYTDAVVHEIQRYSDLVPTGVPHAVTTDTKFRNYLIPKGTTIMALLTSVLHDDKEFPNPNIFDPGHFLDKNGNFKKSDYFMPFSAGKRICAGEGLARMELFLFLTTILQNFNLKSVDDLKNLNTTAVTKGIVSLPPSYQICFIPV
Nature of the data set: Inhibition of CYP2C8 (unknown origin) at 10 uM. It counts as ADME. Summed up:
as §1

Data set [13] has as its target CYP3A4 (Homo sapiens, UniProt P08684). Briefly: Inhibition of CYP3A4 (unknown origin) at 10 uM. The format is ADME. Summed up:
as §1

The subject of data set [14] is Staphylococcus aureus. Briefly: Antibacterial activity against Staphylococcus aureus ATCC 33591 by microbroth dilution method. It counts as functional.
The test system of data set [15] is Streptococcus pneumoniae. Briefly: Antibacterial activity against Streptococcus pneumoniae 55143 by microbroth dilution method. The format is functional.
Data set [16] relates to Haemophilus influenzae. Nature of the data set: Antibacterial activity against Haemophilus influenzae ATCC 49247 by microbroth dilution method. The format is functional.
Data set [17] relates to Staphylococcus aureus. Briefly: Antibacterial activity against methicillin-resistant Staphylococcus aureus 1201984 by microbroth dilution method. It counts as functional.
Data set [18] relates to Streptococcus pyogenes. Briefly: Antibacterial activity against Streptococcus pyogenes ATCC 19615 by microbroth dilution method. The format is functional.
Data set [19] is described as follows: Solubility in pH 1.2 buffer. The format is physicochemical. In short, it runs like this:
as §2

The target of data set [20] is T2, CYP1A2 (Homo sapiens, UniProt P05177).
T2 sequence (P05177 whole entry): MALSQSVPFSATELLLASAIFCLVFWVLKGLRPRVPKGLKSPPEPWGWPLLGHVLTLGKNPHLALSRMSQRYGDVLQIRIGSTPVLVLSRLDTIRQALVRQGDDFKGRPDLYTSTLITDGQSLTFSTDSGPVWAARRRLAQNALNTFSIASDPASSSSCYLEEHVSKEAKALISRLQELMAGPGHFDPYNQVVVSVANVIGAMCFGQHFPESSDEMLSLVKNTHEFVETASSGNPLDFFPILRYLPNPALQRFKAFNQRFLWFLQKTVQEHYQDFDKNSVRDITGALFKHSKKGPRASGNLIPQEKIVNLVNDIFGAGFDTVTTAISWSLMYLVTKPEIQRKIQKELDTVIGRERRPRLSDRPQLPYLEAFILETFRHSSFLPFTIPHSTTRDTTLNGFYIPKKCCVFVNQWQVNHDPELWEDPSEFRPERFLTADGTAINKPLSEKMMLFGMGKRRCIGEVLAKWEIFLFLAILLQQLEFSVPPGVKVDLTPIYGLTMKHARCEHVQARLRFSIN
Nature of the data set: Inhibition of CYP1A2 (unknown origin) at 10 uM. It counts as ADME. In short, it runs like this:
as §1

For data set [21], the system named is Enterococcus faecium. Briefly: Antibacterial activity against Enterococcus faecium 19434 by microbroth dilution method. It counts as functional.

Sequence of CYP3A4 (P08684 whole entry): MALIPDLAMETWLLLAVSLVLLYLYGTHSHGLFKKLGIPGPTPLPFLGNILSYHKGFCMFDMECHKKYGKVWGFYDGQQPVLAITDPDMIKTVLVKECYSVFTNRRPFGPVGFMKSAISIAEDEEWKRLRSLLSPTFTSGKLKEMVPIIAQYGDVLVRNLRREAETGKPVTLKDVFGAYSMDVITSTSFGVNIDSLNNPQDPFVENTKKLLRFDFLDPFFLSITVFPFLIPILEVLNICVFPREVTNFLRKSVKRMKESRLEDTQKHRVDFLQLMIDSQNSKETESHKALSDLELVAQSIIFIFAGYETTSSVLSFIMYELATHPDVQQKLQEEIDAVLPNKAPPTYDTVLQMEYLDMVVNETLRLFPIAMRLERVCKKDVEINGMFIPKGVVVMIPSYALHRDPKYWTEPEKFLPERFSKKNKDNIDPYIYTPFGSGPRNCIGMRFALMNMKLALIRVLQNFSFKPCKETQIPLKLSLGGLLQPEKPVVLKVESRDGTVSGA
Sequence of CYP2C19 (P33261 whole entry): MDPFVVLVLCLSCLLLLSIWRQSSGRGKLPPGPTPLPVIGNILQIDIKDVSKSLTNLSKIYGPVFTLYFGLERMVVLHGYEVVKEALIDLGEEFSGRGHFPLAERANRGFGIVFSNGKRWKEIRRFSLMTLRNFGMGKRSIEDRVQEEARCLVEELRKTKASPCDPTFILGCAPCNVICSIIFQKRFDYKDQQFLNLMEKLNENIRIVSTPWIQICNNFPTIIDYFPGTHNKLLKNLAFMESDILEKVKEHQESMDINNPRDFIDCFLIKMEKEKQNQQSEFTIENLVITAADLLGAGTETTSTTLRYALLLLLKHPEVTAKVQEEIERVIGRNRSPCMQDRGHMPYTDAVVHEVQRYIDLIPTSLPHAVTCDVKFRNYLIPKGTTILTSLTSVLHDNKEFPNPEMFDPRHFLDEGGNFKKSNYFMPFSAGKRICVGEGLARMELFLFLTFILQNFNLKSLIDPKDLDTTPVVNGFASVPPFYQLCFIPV
Sequence of CYP2D6 (P10635 whole entry): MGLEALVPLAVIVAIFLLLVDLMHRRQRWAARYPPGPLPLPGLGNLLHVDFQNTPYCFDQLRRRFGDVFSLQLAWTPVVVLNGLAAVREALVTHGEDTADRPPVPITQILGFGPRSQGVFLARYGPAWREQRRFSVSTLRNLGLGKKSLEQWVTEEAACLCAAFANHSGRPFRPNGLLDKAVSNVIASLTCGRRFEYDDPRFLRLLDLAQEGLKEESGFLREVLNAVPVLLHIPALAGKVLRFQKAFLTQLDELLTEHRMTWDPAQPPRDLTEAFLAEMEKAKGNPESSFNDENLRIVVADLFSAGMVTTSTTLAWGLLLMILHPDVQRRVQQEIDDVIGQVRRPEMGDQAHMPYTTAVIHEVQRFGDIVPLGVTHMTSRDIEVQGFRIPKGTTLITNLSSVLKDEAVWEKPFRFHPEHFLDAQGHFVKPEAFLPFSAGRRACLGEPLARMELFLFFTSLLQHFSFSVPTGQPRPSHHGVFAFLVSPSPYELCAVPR
Sequence of CYP2C9 (P11712 whole entry): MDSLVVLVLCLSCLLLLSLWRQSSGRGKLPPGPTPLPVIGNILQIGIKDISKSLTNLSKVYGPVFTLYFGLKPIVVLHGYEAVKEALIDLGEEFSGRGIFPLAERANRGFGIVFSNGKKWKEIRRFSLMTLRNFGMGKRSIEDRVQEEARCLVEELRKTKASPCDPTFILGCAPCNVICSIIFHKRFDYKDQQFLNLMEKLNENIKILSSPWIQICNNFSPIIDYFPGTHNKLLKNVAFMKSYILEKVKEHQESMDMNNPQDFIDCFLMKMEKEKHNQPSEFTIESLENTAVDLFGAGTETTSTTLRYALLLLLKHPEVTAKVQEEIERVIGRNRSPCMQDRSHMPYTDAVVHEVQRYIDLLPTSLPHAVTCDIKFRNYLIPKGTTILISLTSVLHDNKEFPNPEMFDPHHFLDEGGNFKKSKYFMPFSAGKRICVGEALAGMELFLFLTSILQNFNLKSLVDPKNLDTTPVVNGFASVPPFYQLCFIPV

A word on the inhibition: it is the drop in the measured response relative to a control, in per cent. Low values mean a response near the control, high ones a response far below the control. The logD is the decadic logarithm of the distribution of all forms, ionised or not, between an organic phase and buffer at a given pH. One may read the solubility as how much of the substance goes into solution per volume. Low values mean a poorly soluble substance, high ones a readily soluble substance. In the case of `CC(=O)NC[C@H]1CN(c2ccc(-c3ccc4c(c3)NC(=O)CO4)c(F)c2)C(=O)O1`, the inhibition at 10 µM in data set [1] turned out to be 13%; in [5] it was 20%; in data set [7], 10%; in [12] it was 12%; in [13] it was 0%; in data set [20], 6%. Besides, the MIC was 0.03 µg/mL (≈ 0.0751 µM) in data set [2]; 1 µg/mL (≈ 2.5 µM) in data set [6]; 0.06 µg/mL (≈ 0.15 µM) in [8]; 0.125 µg/mL (≈ 0.313 µM) in data set [9]; 0.125 µg/mL (≈ 0.313 µM) in [10]; 0.5 µg/mL (≈ 1.25 µM) in data set [14]. The MIC in data set [15] is 0.06 µg/mL (≈ 0.15 µM); in [16], 0.25 µg/mL (≈ 0.626 µM); in data set [17] it was 0.5 µg/mL (≈ 1.25 µM); in [18] it was 0.06 µg/mL (≈ 0.15 µM); in data set [21] it was 0.03 µg/mL (≈ 0.0751 µM). The compound also showed a logD in data set [3] of 1.9. For the same compound, the figures for the solubility in data set [4] and in data set [19] were 15 µg/mL (≈ 37.6 µM) and 22 µg/mL (≈ 55.1 µM), respectively. Moreover, the Stability in data set [11] came to 84%.

Regarding `O=C1COc2ccc(-c3ccc(N4C[C@H](CO)OC4=O)cc3F)cc2N1`, the inhibition at 10 µM in [1] stood at 12%; in data set [5] it was 29%; in data set [7], 4%; in data set [12], 0%; in [13], 0%; in data set [20], 4%. The MIC in [2] was under 0.06 µg/mL; in data set [6], 1 µg/mL (≈ 2.79 µM); in data set [8] it was under 0.06 µg/mL; in [9], under 0.06 µg/mL; in data set [10] it was 0.125 µg/mL (≈ 0.349 µM); in data set [14], 0.5 µg/mL (≈ 1.4 µM). Moreover, the MIC in data set [15] was under 0.06 µg/mL; in data set [16], 0.5 µg/mL (≈ 1.4 µM); in [17], 0.5 µg/mL (≈ 1.4 µM); in [18] it was under 0.06 µg/mL; in data set [21], under 0.06 µg/mL. In data set [3], this compound gave a logD of 1.9. Further, the results for the solubility in data set [4] and in data set [19] were 5.2 µg/mL (≈ 14.5 µM) and 4.4 µg/mL (≈ 12.3 µM), respectively. Besides, the Stability in [11] came out at 113%.

The values above are taken from ChEMBL document CHEMBL4130562, “Design, Synthesis, and Antibacterial Evaluation of Oxazolidinones with Fused Heterocyclic C-Ring Substructure” (ACS Med Chem Lett, 2017).
